This note sets out measurements from ChEMBL document CHEMBL1124645, “Minimum-structure enkephalin analogues incorporating L-tyrosine, D(or L)-phenylalanine, and a diamine spacer” (J Med Chem, 1989).

Assay [1] is filed under the species Cavia porcellus. Kind of assay: Ability to display a naloxone-reversible inhibition of electrically induced contractions in GPI in the presence of 1.0 uM bestatin at concentration 10 e-6 M. The format is functional.
Assay [2] is filed under the species Cavia porcellus. The assay is described as follows: Percentage inhibition of compound against morphine at 10 e-7 M in guinea pig ileum tissue. It is filed as functional. In short, it runs like this:
(§1)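 Hartley male guinea pigs (400–450 g); 3–4-cm segments of terminal ileum in a 3.5-mL Krebs bath at 37 ± 0.5 °C, gassed with 95% O2-5% CO2. […] Each was tested at least twice per preparation. Results are the average of at least three ilea from different animals.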

The species named for assay [3] is Cavia porcellus. Kind of assay: Inhibitory activity in guinea pig ileum tissue in the absence and presence of 10 nM naloxone. It is filed as functional.
Assay [4] is filed under the species Cavia porcellus. Kind of assay: Ability to display a naloxone-reversible inhibition of electrically induced contractions in GPI by Morphine at 0.1 uM. The format is functional. In short, it runs like this: as §1
The species named for assay [5] is Cavia porcellus. Kind of assay: Ability to display a naloxone-reversible inhibition of electrically induced contractions in GPI by Morphine at 0.5 uM. It is filed as functional.
Assay [6] is filed under the species Cavia porcellus. The assay is described as follows: Ability to display a naloxone-reversible inhibition of electrically induced contractions in GPI in the presence of 1 uM bestatin at concentration 2 uM.

The Inhibition is the share of the control response that was lost under treatment. As a reminder, the inhibition is the percentage by which the read-out fell short of the control. A lower inhibition goes with a response near the control. `CC(=O)N[C@H](Cc1ccccc1)C(=O)NCC(C)(C)NC(=O)C(N)Cc1ccc(O)cc1` (some centres not stated): the Inhibition in assay [1] came out at 91.5%. Moreover, 0.1 µM produced 43.5% inhibition in assay [2]. Moreover, in assay [3], the Ke was found to be 4.2 nM. This compound also yielded a Relative potency in assay [4] of 21.2.
As for `N[C@@H](Cc1ccccc1)C(=O)NCCNC(=O)[C@@H](N)Cc1ccc(O)cc1`, the Inhibition in assay [5] was 49.5%; in assay [1], 12%.
For `CC(=O)NC(Cc1ccccc1)C(=O)NCCNC(=O)C(N)Cc1ccc(O)cc1` (stereo in doubt), the Inhibition in assay [1] is listed as 10%. In addition, the inhibition at 0.1 µM in assay [2] came to 49.5%.
The matching figures for `CC(=O)NC(Cc1ccccc1)C(=O)NC(C)(C)CNC(=O)C(N)Cc1ccc(O)cc1` (stereo in doubt): 16.3% and 47%.
As to `CC(=O)N[C@H](Cc1ccccc1)C(=O)NCCC(C)(C)NC(=O)C(N)Cc1ccc(O)cc1` (some centres not stated), the Inhibition in assay [1] is given as 53%; in assay [4], 40%. Besides, the Ke in assay [3] is reported as 3.3 nM. This compound also displayed a Relative potency in assay [4] of 0.22.
Take `CC(=O)NC(Cc1ccccc1)C(=O)NCC(C)(C)NC(=O)C(N)Cc1ccc(O)cc1` (stereo in doubt): in assay [1], the Inhibition was found to be 79.3%. The compound further showed an inhibition at 0.1 µM in assay [2] of 47%. Moreover, the Ke in assay [3] stood at 1.4 nM. In addition, the Relative potency in assay [4] is 10.
In the case of `N[C@H](Cc1ccccc1)C(=O)NCCNC(=O)[C@@H](N)Cc1ccc(O)cc1`, in assay [1], the Inhibition was determined as 8%. Moreover, in assay [2], the inhibition at 0.1 µM stood at 49.5%.
`CC(=O)N[C@H](Cc1ccccc1)C(=O)NCCNC(=O)C(N)Cc1ccc(O)cc1` (some centres not stated): in assay [1], the Inhibition came out at 89.5%. The inhibition at 0.1 µM in assay [2] was found to be 40%. Further, the Ke in assay [3] was 4 nM. The Relative potency in assay [4] stood at 1.6.
Take `CC(=O)NC(Cc1ccccc1)C(=O)NCCCNC(=O)C(N)Cc1ccc(O)cc1` (stereo in doubt): the Inhibition is 5% in assay [1] and 8% in assay [6].
As to `CC(=O)N[C@H](Cc1ccccc1)C(=O)NC(C)(C)CNC(=O)C(N)Cc1ccc(O)cc1` (some centres not stated), in assay [1], the Inhibition was determined as 42.5%. Further, the inhibition at 0.1 µM in assay [2] stood at 40%. For the same compound, in assay [4], the Relative potency turned out to be 0.27.
Take `CC(=O)N[C@H](Cc1ccccc1)C(=O)NCCCNC(=O)C(N)Cc1ccc(O)cc1` (some centres not stated): the Inhibition in assay [1] is on record as 29.5%. In addition, the Ke in assay [3] stood at 4.4 nM. In assay [4], this compound yielded an Inhibition of 47% and a Relative potency of 0.0077.
The corresponding values for `CC(=O)NC(Cc1ccccc1)C(=O)NCCC(C)(C)NC(=O)C(N)Cc1ccc(O)cc1` (stereo in doubt) are 50.5%, 2.1 nM, 47% and 0.052.
